Consider 19 molecules from ChEMBL document CHEMBL1144519, “A Pd(0) based cross-coupling approach to the synthesis of 2-amidopurines and their evaluation as CDK inhibitors” (Bioorg Med Chem, 2007).

The nature of assay [1]: Inhibition of CDK1/Cyclin B from M phase starfish oocytes. Also noted: species or system Marthasterias glacialis. The settings on record: oocyte. In a few lines:
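CDK1/cyclin B extracted in homogenization buffer from M-phase Marthasterias glacialis oocytes and affinity-purified on p9CKShs1-Sepharose, eluted with free p9CKShs1. Read-out was P81 phosphocellulose binding, phosphoric acid washes and scintillation counting. Values are blank-subtracted, % of uninhibited activity, with DMSO controls.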

Assay [2] deals with Cyclin-dependent kinase 5/CDK5 activator 1 (Homo sapiens, UniProt Q00535). In words: Inhibition of recombinant mammalian CDK5/p25 expressed in Escherichia coli. In short, it runs like this: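 Kinase was CDK5 with p25, a truncated p35 activator. Phosphate incorporation was measured on P81 phosphocellulose paper by scintillation counting. Activity is blank-corrected and expressed as % of activity without inhibitor, with DMSO controls.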

For orientation: IC50 means the concentration that gives 50% inhibition.

Molecules are shown by their SMILES. A value given as a limit tells only on which side of the number the result lay.

Cyclin-dependent kinase 5/CDK5 activator 1, sequence (Q00535 whole entry, the tested form may be a part): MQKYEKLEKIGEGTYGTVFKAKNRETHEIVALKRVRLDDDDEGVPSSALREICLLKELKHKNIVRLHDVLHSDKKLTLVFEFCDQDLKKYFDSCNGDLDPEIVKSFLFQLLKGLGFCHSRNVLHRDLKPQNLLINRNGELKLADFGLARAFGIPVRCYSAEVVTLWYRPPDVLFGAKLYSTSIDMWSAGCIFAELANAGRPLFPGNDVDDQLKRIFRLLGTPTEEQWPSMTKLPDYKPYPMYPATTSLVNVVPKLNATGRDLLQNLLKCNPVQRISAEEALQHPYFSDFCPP
Cyclin-dependent kinase 5/CDK5 activator 1, sequence (Q15078 whole entry, further chain, the tested form may be a part): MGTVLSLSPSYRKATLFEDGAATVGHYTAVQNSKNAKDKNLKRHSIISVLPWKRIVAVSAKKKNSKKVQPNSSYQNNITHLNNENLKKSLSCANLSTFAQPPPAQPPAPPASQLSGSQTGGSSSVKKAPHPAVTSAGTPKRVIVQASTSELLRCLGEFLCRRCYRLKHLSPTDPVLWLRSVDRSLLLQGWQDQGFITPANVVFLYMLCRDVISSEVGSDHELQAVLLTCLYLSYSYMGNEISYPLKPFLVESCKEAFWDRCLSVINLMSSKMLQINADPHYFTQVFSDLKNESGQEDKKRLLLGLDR

With `CCCC(=O)Nc1nc(NCc2ccc(OC)cc2)c2ncn(C(C)C)c2n1`, the IC50 in assay [1] was determined as 4400 nM; in assay [2] it was 3900 nM.

`CCCC(=O)Nc1nc(NCc2ccc(Cl)cc2)c2ncn(C(C)C)c2n1`: the IC50 in assay [1] turned out to be 2900 nM; in assay [2], 2100 nM.

Consider `COc1ccc(CNc2nc(NC(=O)CC(C)C)nc3c2ncn3C(C)C)cc1`, for which the figures for the IC50 in assay [1] and in assay [2] were 2300 nM and 1800 nM, respectively.

Turning to `COc1ccc(CNc2nc(NC(=O)CC(C)=O)nc3c2ncn3C(C)C)cc1`, the IC50 in assay [1] is 2400 nM; in assay [2] it was 1600 nM.

On to `COc1ccc(CNc2nc(C(=O)NC(C)C)nc3c2ncn3C(C)C)cc1`, for which the IC50 amounted to 2300 nM in assay [1] and 2400 nM in assay [2].

For the molecule `CCCC(=O)Nc1nc(NCCOC)c2ncn(C(C)C)c2n1`, the IC50 is 13000 nM in assay [1] and 10000 nM in assay [2].

With `COc1ccc(CNc2nc(NC(=O)c3ccc(OC)cc3)nc3c2ncn3C(C)C)cc1`, the results for the IC50 in assay [1] and in assay [2] were 4600 nM and 3400 nM, respectively.

Consider `COCCNc1nc(NC(=O)CC(C)C)nc2c1ncn2C(C)C`, for which the results for the IC50 in assay [1] and in assay [2] were 9600 nM and 6600 nM, respectively.

Regarding `COc1ccc(C(=O)Nc2nc(NCc3ccc(Cl)cc3)c3ncn(C(C)C)c3n2)cc1`, the results for the half-maximal inhibitory concentration (IC50) in assay [1] and in assay [2] were 40000 nM and 19000 nM, respectively.

For `COc1ccc(CNc2nc(C(=O)NCC(C)C)nc3c2ncn3C(C)C)cc1`, the IC50 was 2400 nM in assay [1] and 2100 nM in assay [2].

Consider `COCCNc1nc(C(=O)NCC(C)C)nc2c1ncn2C(C)C`, for which the IC50 amounted to 7200 nM in assay [1] and 16000 nM in assay [2].

As for `CC(C)C(=O)Nc1nc(NCc2ccc(Cl)cc2)c2ncn(C(C)C)c2n1`, the 50% inhibitory concentration (IC50) is 1200 nM in assay [1] and 900 nM in assay [2].

For the molecule `COCCNc1nc(NC(=O)C(C)C)nc2c1ncn2C(C)C`, the IC50 in assay [2] was determined as 7000 nM.

Regarding `COCCNc1nc(NC(=O)c2ccc(OC)cc2)nc2c1ncn2C(C)C`, the 50% inhibitory concentration (IC50) in assay [1] was above 10000 nM.

As to `COc1ccc(CNc2nc(NC(=O)C(C)C)nc3c2ncn3C(C)C)cc1`, the IC50 was 940 nM in assay [1] and 1300 nM in assay [2].

In assay [1], `COCCNc1nc(NC(=O)CC(C)=O)nc2c1ncn2C(C)C` came in with an IC50 above 10000 nM.

Take `CC(C)CC(=O)Nc1nc(NCc2ccc(Cl)cc2)c2ncn(C(C)C)c2n1`: the IC50 in assay [1] was determined as 3000 nM; in assay [2], 1600 nM.

As to `CC(C)NC(=O)c1nc(NCc2ccc(Cl)cc2)c2ncn(C(C)C)c2n1`, the IC50 in assay [1] was determined as 1700 nM; in assay [2], 2000 nM.

Take `COCCNc1nc(C(=O)NC(C)C)nc2c1ncn2C(C)C`: the IC50 in assay [1] worked out at 8300 nM; in assay [2], 13000 nM.
